In ChEMBL document CHEMBL4316636, “Tetrandraxanthones A-I, Prenylated and Geranylated Xanthones from the Stem Bark of Garcinia tetrandra” (J Nat Prod, 2019):

How the values were obtained:
Format in all cases: functional, cell-based
MCF7 = experiment: Cytotoxicity in human MCF7 cells incubated for 72 hrs by MTT assay; conditions: MCF7, 72 h
Procedure, shortened: (§1)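 MTT colorimetric read-out after 72 h incubation of tumour cells: Hep G2 hepatocellular carcinoma, HeLa S3 cervix adenocarcinoma, MCF-7 breast adenocarcinoma, HT-29 colon adenocarcinoma, and KB epidermoid carcinoma. IC50 is given as the mean ± SD of three experiments, with doxorubicin as the positive control. HeLa S3 and KB were screened first.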

KB = experiment: Cytotoxicity in human KB cells incubated for 72 hrs by MTT assay; procedure, shortened: as §1
HepG2 = experiment: Cytotoxicity in human HepG2 cells incubated for 72 hrs by MTT assay; conditions: HepG2, 72 h; procedure, shortened: as §1
HT-29 = experiment: Cytotoxicity in human HT-29 cells incubated for 72 hrs by MTT assay; conditions: HT-29, 72 h; procedure, shortened: as §1
HeLa S3 = experiment: Cytotoxicity in human HeLaS3 cells incubated for 72 hrs by MTT assay; conditions: HeLa S3, 72 h; procedure, shortened: as §1

Row | Structure (SMILES) | IC50 (MCF7) [µM] | IC50 (KB) [µM] | IC50 (HepG2) [µM] | IC50 (HT-29) [µM] | IC50 (HeLa S3) [µM]
1 | COc1c(O)cc2oc3cc(O)cc(O)c3c(=O)c2c1CC=C(C)C | > 10 | > 10 | > 10 | > 10 | > 10
2 | COc1c(O)cc2oc3cc4c(c(O)c3c(=O)c2c1CCC(C)(C)O)CCC(C)(C)O4 | > 10 | > 10 | > 10 | > 10 | > 10
3 | O=c1c2cc(O)c(O)cc2oc2cc(O)cc(O)c12 | > 10 | > 10 | > 10 | > 10 | > 10
4 | O=c1c2cc(O)ccc2oc2cc(O)cc(O)c12 | > 10 | > 10 | > 10 | > 10 | > 10
5 | O=c1c2cc(O)ccc2oc2cccc(O)c12 | > 10 | > 10 | > 10 | > 10 | > 10
6 | COc1c(O)ccc2c(=O)c3c(O)c4c(cc3oc12)OC(C)(C)C=C4 | > 10 | > 10 | > 10 | > 10 | > 10
7 | COc1c(O)cc2oc3cc(O)cc(O)c3c(=O)c2c1CC1=C(C)CCCC1(C)C | > 10 | > 10 | > 10 | > 10 | > 10
8 | CC1(C)CCc2c(cc3oc4ccc(O)cc4c(=O)c3c2O)O1 | > 10 | > 10 | > 10 | > 10 | > 10
9 | C=C1CCCC(C)(C)C1Cc1c(OC)c(O)cc2oc3cc(O)cc(O)c3c(=O)c12 (stereo not given) | > 10 | > 10 | > 10 | > 10 | > 10
10 | COc1c(O)cc2oc3c4c(cc(O)c3c(=O)c2c1CC=C(C)C)OC(C)(CCC=C(C)C)C=C4 (stereo not given) | > 10 | > 10 | > 10 | > 10 | > 10
11 | COc1c(O)cc2oc3c(CC=C(C)C)c(O)cc(O)c3c(=O)c2c1CCC(C)(O)CCC=C(C)C (stereo not given) | 8.8 | 7.1 | > 10 | > 10 | > 10
12 | COc1c(OC)c(OC)c2c(=O)c3c(O)c4c(cc3oc2c1OC)OC(C)(C)C=C4 | > 10 | > 10 | > 10 | > 10 | > 10
13 | COc1c(O)cc2oc3c(C/C=C(\C)CCC=C(C)C)c(O)cc(O)c3c(=O)c2c1CC=C(C)C | 4.3 | 4.9 | > 10 | > 10 | 5.8
14 | COc1c(O)cc2oc3c(C/C=C(\C)CCC=C(C)C)c(O)cc(O)c3c(=O)c2c1CCC(C)(C)O | > 10 | > 10 | > 10 | > 10 | > 10
15 | COc1c(O)cc2oc3c(C/C=C(\C)CCC=C(C)C)c(O)c(CC=C(C)C)c(O)c3c(=O)c2c1CC=C(C)C | > 10 | > 10 | > 10 | > 10 | > 10
16 | COc1c(O)cc2oc3cc(O)cc(O)c3c(=O)c2c1CCC1(C)CCCC(C)(C)O1 (stereo not given) | > 10 | > 10 | > 10 | > 10 | > 10

Row | Structure (SMILES) | IC50 (MCF7) [µM] | IC50 (KB) [µM] | IC50 (HepG2) [µM] | IC50 (HT-29) [µM] | IC50 (HeLa S3) [µM]
17 | COc1c(O)cc2oc3c(CC=C(C)C)c(O)cc(O)c3c(=O)c2c1CC=C(C)C | > 10 | > 10 | > 10 | > 10 | > 10
18 | O=c1c2ccc(O)c(O)c2oc2cc(O)cc(O)c12 | > 10 | > 10 | > 10 | > 10 | > 10
19 | COc1c(O)cc2oc3c(CC=C(C)C)c(O)cc(O)c3c(=O)c2c1C/C=C(\C)CCC=C(C)C | 7 | 7.1 | > 10 | > 10 | 9
20 | COc1c(O)cc2oc3cc(O)cc(O)c3c(=O)c2c1CCC(C)(O)CCC=C(C)C (stereo not given) | > 10 | > 10 | > 10 | > 10 | > 10
21 | COc1c(O)cc2oc3c4c(cc(O)c3c(=O)c2c1C/C=C(\C)CCC=C(C)C)OC(C)(C)C=C4 | > 10 | > 10 | > 10 | > 10 | > 10
22 | COc1c(O)c(OC)c2oc3cc4c(c(O)c3c(=O)c2c1OC)C=CC(C)(C)O4 | > 10 | > 10 | > 10 | > 10 | > 10
23 | COc1c(O)cc2oc3cc4c(c(O)c3c(=O)c2c1CC=C(C)C)CCC(C)(C)O4 | > 10 | > 10 | > 10 | > 10 | > 10
24 | COc1c(O)cc2oc3cc(O)cc(O)c3c(=O)c2c1C/C=C(\C)CCCC(C)(C)O [BUTYRAXANTHONE D] | > 10 | > 10 | > 10 | > 10 | > 10
25 | COc1cccc2c1C(=O)c1c(O)c3c(c(O)c1C2=O)C[C@@](O)(C(=O)CO)C[C@@H]3O[C@H]1C[C@H](N)[C@H](O)[C@H](C)O1 [DOXORUBICIN] | 0.49 | 0.01 | 1.43 | 0.34 | 0.12
26 | COc1c(O)cc2oc3cc(O)c(CC=C(C)C)c(O)c3c(=O)c2c1CCC(C)(C)O [GARCINONE D] | > 10 | > 10 | > 10 | > 10 | > 10
27 | C=CC(C)(C)c1c2c(c(O)c3c(=O)c4ccc(O)c(O)c4oc13)C=CC(C)(C)O2 [MACLURAXANTHONE] | > 10 | 7.4 | > 10 | > 10 | 6.7
28 | COc1c(O)cc2oc3cc4c(c(O)c3c(=O)c2c1CC=C(C)C)C=CC(C)(C)O4 [MANGOSTANIN] | 1.9 | 1.7 | 3.4 | 1.6 | 1.9
29 | COc1c(O)cc2oc3cc(O)c(CC=C(C)C)c(O)c3c(=O)c2c1CC=C(C)C [MANGOSTIN] | > 10 | > 10 | > 10 | > 10 | > 10
30 | C=CC(C)(C)c1c(OC)c(CC=C(C)C)c(O)c2c(=O)c3ccc(O)c(O)c3oc12 [NIGROLINEAXANTHONE E] | > 10 | > 10 | > 10 | > 10 | > 10
31 | COc1c(O)cc2oc3cc(O)cc(O)c3c(=O)c2c1C/C=C(\C)CCC=C(C)C [RUBRAXANTHONE] | > 10 | > 10 | > 10 | > 10 | > 10
